MC4R barr agon – human MC4R agonism via beta-arrestin | P32245 | actives 0.98% (n = 360,000) | U2OS MC4R beta-arrestin complementation, luminescence; percent of melanotan II response, DMSO zero | activation, % at 8.9 µM;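 active means activation above a per-plate cutoff, the mean activation of sample wells on that plate plus 3 SD, cut at about 8% in these data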
Target sequence (P32245 whole entry, looked up): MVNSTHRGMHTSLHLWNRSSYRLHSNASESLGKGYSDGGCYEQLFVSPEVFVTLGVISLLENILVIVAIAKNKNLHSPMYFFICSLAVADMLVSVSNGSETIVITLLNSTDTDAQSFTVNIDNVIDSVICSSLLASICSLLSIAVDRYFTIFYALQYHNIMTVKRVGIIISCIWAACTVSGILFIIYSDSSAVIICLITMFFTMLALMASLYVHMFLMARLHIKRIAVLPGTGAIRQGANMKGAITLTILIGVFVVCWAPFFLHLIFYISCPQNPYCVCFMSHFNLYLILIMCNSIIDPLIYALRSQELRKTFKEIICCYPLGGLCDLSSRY
Granule exo inh – lytic granule exocytosis inhibition; TALL-104 LAMP-1 surface exposure, flow cytometry; cells stimulated with thapsigargin and PMA; inhibition, % at 10 µM; actives 0.66% (n = 360,000);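 active means inhibition above about 55%, limit read from the data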
PGE2 EP2 inh – blocks the human prostaglandin E2 receptor EP2; P43116; actives 0.52% (n = 260,000); AID 1422; inhibition, % at 25 µM; C6 glioma cells expressing human EP2, cAMP TR-FRET; cells stimulated with saturating PGE2;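 active means percent inhibition above 40 after rounding to a whole number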;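 further: rat C6 glioma host cells with rolipram phosphodiesterase inhibitor present; the protocol text gives 20 µM as final concentration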
T cell HTS – T cell immune modulators affecting CD8 T cell-vesicle binding. 2C CD8+ T cell-vesicle binding, flow cytometry; active compounds read low. response (vesicle binding), % at 7 µM. actives 0.068% (n = 330,000). AID 2052;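 active means response, share of CD8 T cells binding vesicles, and their 90th percentile fluorescence all below set limits, cut at about 80% in these data, passing the limit was not always enough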;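 further: values below 100% mean blocked vesicle binding to the CD8+ T cells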
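Also added: QL9-peptide-loaded Drosophila micro-vesicles bearing Ld, ICAM-1 and B7-1; Test system: purified 2C TCR transgenic mouse naive CD8+ T cells; Measured by: cytometric PE anti-B7-1 and Alexa647 anti-CD8 signals after 1% paraformaldehyde fixation; Timing: binding step 1.5 h, 37 °C, antibody labelling 20 min, ice.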
MC4R antag cAMP – human MC4R antagonism in cAMP assay; actives 0.48% (n = 360,000); inhibition, % at 6.5 µM; MC4R-expressing cells, MTII-stimulated cAMP, LANCE TR-FRET; P32245;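 active means inhibition above its plate's cutoff, the mean of tested wells on that plate plus 3 SD, cut at about 29% in these data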;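 further: 0% = Melanotan II alone and 100% = Melanotan II plus saturating MCL0020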
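System: U2OS-MC4R stable cell line; Technique: Eu-cAMP/anti-cAMP TR-FRET, emission 671 nm; Repeats: single well per compound; Also added: Melanotan II; Dosing: one concentration, 6.5 µM nominal; Schedule: 30-min compound, 1-h challenge, 1-h detection, room temperature.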
EP2 modulator – EP2 receptor (human) modulation | AID 940 | induction, % at 25 µM | P43116 | actives 0.83% (n = 260,000) | EP2-expressing cells, cAMP HTRF FRET, PGE2 co-stimulation;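 active means compounds whose cAMP rise, as percent of the full-agonist control response, exceeds 60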;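 further: rat C6 glioma line stably carrying human EP2 under a CMV promoter; the protocol text gives 20 µM as final concentration; 100% = response of wells given 1 µM PGE2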
MC4R barr conf – human MC4R beta-arrestin agonism confirmation; shares compounds with MC4R barr agon; actives 31% (n = 2,400); U2OS MC4R beta-arrestin recruitment, luminescence; scaled DMSO 0%, Melanotan II 100%; activation, % at 8.9 µM;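 active means mean activation across replicates above the hit cutoff set in the earlier primary screen, cut at about 8% in these data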
MOR-DOR barr ag – activates mu-delta opioid heterodimer, MC4R agonist counter-screen; shares compounds with MC4R barr agon; U2OS PathHunter beta-arrestin, beta-gal luminescence; percent of deltorphin B response, DMSO zero; activation, % at 9.2 µM; actives 5.8% (n = 2,400); AID 602194;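 active means mean activation across replicates exceeds the hit threshold derived in the earlier primary screen, cut at about 18% in these data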;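 further: 100% = deltorphin B at 0.9 µM final and 0% = DMSO alone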
Active calls of the source: *. Sampled rows, rich in hits. Any-hit rate of the full collection: about 2.6%.

O=C(/C=C/c1cc2ccccc2o1)c1ccccc1O was read as MC4R barr agon 15*, Granule exo inh 0, PGE2 EP2 inh 6, T cell HTS 375, MC4R antag cAMP 20, EP2 modulator 46, MC4R barr conf 2 and MOR-DOR barr ag 3.
`O=C(Nc1cccc(NC(=O)c2ccc([N+](=O)[O-])o2)c1)c1ccco1` gave MC4R barr agon -1, Granule exo inh -12, T cell HTS 381 and MC4R antag cAMP -7.
`O=C(COc1cccc(Cl)c1Cl)Nc1ccc2c(c1)CCC2` gave MC4R barr agon 5, Granule exo inh 3, PGE2 EP2 inh 7, T cell HTS 82, MC4R antag cAMP 8 and EP2 modulator 2.
Screening CCOC(=O)CCCNC(=O)CCNC(=O)c1ccc(OCCC(C)C)cc1 returned MC4R barr agon 0, Granule exo inh 0, PGE2 EP2 inh 8, T cell HTS 339, MC4R antag cAMP 6 and EP2 modulator 41.
Screening COc1cc(Cn2c(-c3nonc3N)nc3ccccc32)ccc1C returned MC4R barr agon 10*, Granule exo inh 2, PGE2 EP2 inh 17, T cell HTS 832, MC4R antag cAMP -25, EP2 modulator 24, MC4R barr conf -4 and MOR-DOR barr ag 4.
`Cc1cc(C)c(C)c(S(=O)(=O)ON2C(=O)c3ccccc3C2=O)c1C` gave MC4R barr agon -1, Granule exo inh 52, PGE2 EP2 inh 39, T cell HTS 336, MC4R antag cAMP 10 and EP2 modulator -61.
For Cc1ccnc(NS(=O)(=O)c2ccc(NC(=O)/C=C/c3cccs3)cc2)n1 the results were MC4R barr agon 7, Granule exo inh 1, PGE2 EP2 inh 5, T cell HTS 321, MC4R antag cAMP 3 and EP2 modulator -2.
Screening CC(C)CC(=O)c1c[nH]c(C(=O)NCC2CCCO2)c1 (stereo not drawn) returned MC4R barr agon 1, Granule exo inh -2, PGE2 EP2 inh 15, T cell HTS 227, MC4R antag cAMP -1 and EP2 modulator -3.
COc1ccccc1Nc1nnc(SCC(=O)Nc2cc(C)on2)s1 was read as MC4R barr agon 30*, Granule exo inh 2, PGE2 EP2 inh 9, T cell HTS 223, MC4R antag cAMP 5, EP2 modulator -2, MC4R barr conf 3 and MOR-DOR barr ag 7.
For O=C(O)CN1C(=O)/C(=C\c2cc(Br)ccc2OCc2ccc(Cl)cc2Cl)SC1=S the results were MC4R barr agon 11*, Granule exo inh 7, T cell HTS 81, MC4R antag cAMP 11, MC4R barr conf 8 and MOR-DOR barr ag 1.
For CCOC(=O)C(=CNc1ccc2c(c1)nnn2-c1ccc(Cl)cc1)C(=O)OCC the results were MC4R barr agon 22*, Granule exo inh -2, PGE2 EP2 inh 11, T cell HTS 274, MC4R antag cAMP 11, EP2 modulator 6, MC4R barr conf 23* and MOR-DOR barr ag 4.
Screening Cc1ccccc1OCC(=O)Nc1sc2c(c1C#N)CCC2 returned MC4R barr agon 17*, Granule exo inh -3, PGE2 EP2 inh 23, T cell HTS 413, MC4R antag cAMP 17, EP2 modulator -15, MC4R barr conf 2 and MOR-DOR barr ag 4.
Screening C/C(=N\N=C1\NC(=O)C(CC(=O)Nc2ccc(C)c(Cl)c2)S1)C(C)(C)C (stereo not drawn) returned MC4R barr agon 16*, Granule exo inh -2, PGE2 EP2 inh 8, T cell HTS 155, MC4R antag cAMP 15, EP2 modulator 30, MC4R barr conf 5 and MOR-DOR barr ag 5.
Screening COc1ccc(CC(N)c2csc(NC(=O)Nc3ccccc3Oc3ccccc3)n2)cc1 (stereo not drawn) returned MC4R barr agon 12*, Granule exo inh 1, MC4R antag cAMP 9, MC4R barr conf 8 and MOR-DOR barr ag 21*.
For CC(C)(C)c1ccc(/C=N/NC(=O)Cc2c[nH]c3ccccc23)cc1 the results were MC4R barr agon 10*, Granule exo inh 2, PGE2 EP2 inh 12, T cell HTS 283, MC4R antag cAMP -1, EP2 modulator -10, MC4R barr conf 5 and MOR-DOR barr ag 11.
Screening COc1ccc(N2CCN(CC(=O)Nc3nnc(-c4ccccc4)s3)CC2)cc1 returned MC4R barr agon 11*, Granule exo inh 1, PGE2 EP2 inh 6, T cell HTS 180, MC4R antag cAMP 3, EP2 modulator -5, MC4R barr conf 1 and MOR-DOR barr ag 4.
For O=C(NN=Cc1cc(Cl)ccc1[N+](=O)[O-])c1cccc2ccccc12 the results were MC4R barr agon 11*, Granule exo inh -18, MC4R antag cAMP -1, MC4R barr conf 4 and MOR-DOR barr ag 9.
`O=C(CC1C(=O)NCCN1Cc1ccc(-c2ccccc2)cc1)NCCOc1cccnc1` (stereo not drawn) gave MC4R barr agon -1, Granule exo inh 0, PGE2 EP2 inh 5, T cell HTS 252, MC4R antag cAMP -4 and EP2 modulator -10.
Screening C[C@@H](c1ccccc1)N1C[C@H](COCc2ccccc2)Oc2cc(N3CC[C@@H](N(C)C)C3)ccc2S1(=O)=O returned Granule exo inh 50.
For CC(C)N=C(N)N=C(N)Nc1ccc(Cl)cc1 the results were MC4R barr agon -1, Granule exo inh -1, T cell HTS 758 and MC4R antag cAMP 12.
Screening O=C(OC1CCN(c2ccc([N+](=O)[O-])cc2)CC1)c1ccccc1 returned MC4R barr agon 20*, Granule exo inh 0, PGE2 EP2 inh 1, T cell HTS 488, MC4R antag cAMP 2, EP2 modulator -11, MC4R barr conf 2 and MOR-DOR barr ag 6.
CC(=O)Nc1ccc(S(=O)(=O)NCc2nnnn2-c2ccc(F)cc2)cc1 was read as MC4R barr agon -1, Granule exo inh -4, T cell HTS 187 and MC4R antag cAMP 0.
Screening CCCCCCCCCCOC(=O)Cn1c(COc2cccc(C)c2)[n+](C)c2ccccc21 returned MC4R barr agon 19*, Granule exo inh 74*, T cell HTS 598, MC4R antag cAMP -5, MC4R barr conf 28* and MOR-DOR barr ag 15.
For COc1cc(Nc2c3c(nc4ccccc24)CCC3)cc(OC)c1OC the results were MC4R barr agon -2, Granule exo inh 15, T cell HTS 151 and MC4R antag cAMP -12.

Source: PubChem (several laboratories)
